Data set [1] has as its system Mus musculus. The experiment in a line: Anticonvulsant activity after intraperitoneal injection into mice measured in a maximal electroshock scree (MES) screen. It counts as functional. For orientation: Protection in the maximal electroshock model is a classic sign of anticonvulsant action.
Data set [2] concerns Rattus norvegicus. The experiment in a line: Compound was tested for anticonvulsant activity after Oral Administration into Rats by using MES screen test after 0.25h,dose 12.5 mg/kg; No activity was demonstarted. It counts as functional, organism-based. Also noted: dose 12.5 mg/kg. Summed up:
(§1)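 Rats received the compound orally. […] Rats were tested in the MES screen at 0.25, 0.5, 1, 2 and 4 h. Each value is the number of rats protected out of 4. The test followed NINDS procedures.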

The subject of data set [3] is Rattus norvegicus. The experiment in a line: Compound was tested for anticonvulsant activity after Oral Administration into Rats by using MES screen test after 4h,dose 12.5 mg/kg; number of rats out of four which were protected. Type of data set: functional. Summed up: as §1
The test system of data set [4] is Rattus norvegicus. The experiment in a line: Compound was tested for anticonvulsant activity after Oral Administration into Rats by using MES screen test after 0.5h,dose 12.5 mg/kg; No activity was demonstarted. Type of data set: functional, organism-based. More on the design: dose 12.5 mg/kg. The method, boiled down: as §1
Data set [5] relates to Rattus norvegicus. The experiment in a line: Compound was tested for anticonvulsant activity after Oral Administration into Rats by using MES screen test after 1h,dose 12.5 mg/kg; No activity was demonstarted. It counts as functional, organism-based. More on the design: dose 12.5 mg/kg. The method, boiled down: as §1
Data set [6] concerns Rattus norvegicus. The experiment in a line: Compound was tested for anticonvulsant activity after Oral Administration into Rats by using MES screen test after 2h,dose 12.5 mg/kg; No activity was demonstarted. It counts as functional, organism-based. Also noted: dose 12.5 mg/kg. The method, boiled down: as §1
Data set [7] concerns Mus musculus. The experiment in a line: Anticonvulsant activity after intraperitoneal injection into mice by using MES screen test after 0.5 hr. Type of data set: functional.
Data set [8] concerns Mus musculus. The experiment in a line: Anticonvulsant activity after intraperitoneal injection into mice by using scPTZ screen after 0.5 hr. It counts as functional.
Data set [9] concerns Mus musculus. The experiment in a line: Anticonvulsant activity after intraperitoneal injection into mice by using scPTZ screen test after 4 hr. It counts as functional.
The test system of data set [10] is Mus musculus. The experiment in a line: Toxicity after intraperitoneal injection into mice by using toxicity screen test after 0.5 hr. Type of data set: organism-based. The following applies: in vivo, ip. Summed up:
(§2)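 Mice injected intraperitoneally at 30, 100 and 300 mg/kg and examined 0.5 and 4 h afterwards. Each entry is the minimum dose giving activity (MES protection, scPTZ protection, or rotorod failure for neurotoxicity) in half or more of the mice. Activity is called absent if nothing occurs at 300 mg/kg.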

The test system of data set [11] is Mus musculus. The experiment in a line: Compound was tested for toxicity after intraperitoneal injection into mice by using toxicity screen test after 4 hr. The following applies: in vivo, ip. It counts as organism-based. Summed up:
as §2

Data set [12] deals with Rattus norvegicus. The experiment in a line: Compound was tested for anticonvulsant activity after Oral Administration into Rats by using MES screen test after 4h,dose 30 mg/kg; number of rats out of four which were protected. It counts as functional. Summed up: as §1
Data set [13] relates to Rattus norvegicus. The experiment in a line: Compound was tested for anticonvulsant activity after Oral Administration into Rats by using MES screen test after 0.25h,dose 30 mg/kg; No activity was demonstarted. Type of data set: functional, organism-based. Also noted: dose 30 mg/kg. The method, boiled down:
as §1

Data set [14] concerns Rattus norvegicus. The experiment in a line: Compound was tested for anticonvulsant activity after Oral Administration into Rats by using MES screen test after 2h,dose 30 mg/kg; number of rats out of four which were protected. Type of data set: functional. Summed up: as §1
Data set [15] relates to Rattus norvegicus. The experiment in a line: Compound was tested for anticonvulsant activity after Oral Administration into Rats by using MES screen test after 0.5h,dose 30 mg/kg; number of rats out of four which were protected. Type of data set: functional. The method, boiled down:
as §1

In data set [16] the test system is Rattus norvegicus. The experiment in a line: Compound was tested for anticonvulsant activity after Oral Administration into Rats by using MES screen test after 1h,dose 30 mg/kg; number of rats out of four which were protected. It counts as functional. Summed up:
as §1

In data set [17] the test system is Rattus norvegicus. The experiment in a line: Compound was tested for anticonvulsant activity after Oral Administration into rat by using MES screen test after 2 hr. It counts as functional. The method, boiled down:
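Rats dosed orally, typically at 50 mg/kg first, then mostly 12.5 mg/kg (some compounds at 30 mg/kg), and tested by maximal electroshock. Four rats per compound, scored at 0.25, 0.5, 1, 2 and 4 h as the number of rats protected out of 4.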

The subject of data set [18] is Rattus norvegicus. The experiment in a line: Compound was tested for anticonvulsant activity after Oral Administration into Rats by using MES screen test after 0.25h,dose 12.5 mg/kg; number of rats out of four which were protected. It counts as functional. The method, boiled down: as §1
In data set [19] the test system is Rattus norvegicus. The experiment in a line: Compound was tested for anticonvulsant activity after Oral Administration into Rats by using MES screen test after 1h,dose 12.5 mg/kg; number of rats out of four which were protected. It counts as functional. Summed up:
as §1

Data set [20] concerns Rattus norvegicus. The experiment in a line: Compound was tested for anticonvulsant activity after Oral Administration into Rats by using MES screen test after 0.25h,dose 30 mg/kg; number of rats out of four which were protected. It counts as functional. The method, boiled down: as §1
The subject of data set [21] is Rattus norvegicus. The experiment in a line: Compound was tested for anticonvulsant activity after Oral Administration into Rats by using MES screen test after 4h,dose 12.5 mg/kg; No activity was demonstarted. Type of data set: functional, organism-based. Also noted: dose 12.5 mg/kg. Summed up:
as §1

The subject of data set [22] is Rattus norvegicus. The experiment in a line: Anticonvulsant activity after oral administration into rats. It counts as functional. Also noted: concentration or dose not given beside the values.
Data set [23] has as its system Rattus norvegicus. The experiment in a line: Compound was tested for anticonvulsant activity after Oral Administration into Rats by using MES screen test after 2h,dose 12.5 mg/kg; number of rats out of four which were protected. Type of data set: functional. The method, boiled down:
as §1

A short description of data set [24]: Compound was tested for toxicity after intraperitoneal injection into mice by using neurotoxicity screen test after 2 hr. It counts as organism-based. The following applies: mouse, in vivo, ip. Summed up:
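Quantitative intraperitoneal mouse testing in the MES, scPTZ or rotorod neurotoxicity screens at the peak time given for each compound (0.25–2 h). ED50 or TD50 reported in mg/kg with 95% CI and slope (SE).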

The nature of data set [25]: Compound was tested for toxicity after oral administration in rat by using neurotoxicity screen test after 0.25-24 hr. The following applies: in vivo. It counts as organism-based. The method, boiled down: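 Rat neurotoxicity after oral dosing, observed at 0.25, 0.5, 1, 2, 4, 6, 8 and 24 h (8 h omitted for one compound).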

Bounds are passed on as bounds.

In the data set with Mus musculus [1], `NC(=O)N/N=C\c1ccc(Oc2ccncc2)cc1` registered a Dose of 300 mg/kg. For the same molecule, the Activity result in the data set with Rattus norvegicus [2] was “No activity”; in the data set on Rattus norvegicus [3] it was 2; with Rattus norvegicus [4], “No activity”; in the data set with Rattus norvegicus [5], “No activity”; in the data set with Rattus norvegicus [6], “No activity”.
As usually defined, the ED50 is the dose that gives a 50% effect, or the effect in half of the subjects. On to `CC/C(=N/NC(N)=O)c1ccc(Sc2ccccc2)cc1`, for which the Dose with Mus musculus [7] was found to be 30 mg/kg; with Mus musculus [1] it was 30 mg/kg; in the data set on Mus musculus [8] it was 100 mg/kg; in the data set with Mus musculus [9], 100 mg/kg; with Mus musculus [10], 100 mg/kg; in the data set with Mus musculus [11], 100 mg/kg. Further, the Activity in the data set with Rattus norvegicus [12] was 4; in the data set with Rattus norvegicus [13] it was “No activity”; with Rattus norvegicus [14], 3; in the data set with Rattus norvegicus [15], 3; in the data set with Rattus norvegicus [16], 4. The 50% effect level with Rattus norvegicus [17] (ED50) was put at a dose of 18.6 mg/kg.
Take `NC(=O)N/N=C\c1ccc(OC(=O)c2ccc(Cl)cc2)cc1`: in the data set on Mus musculus [1], the Dose turned out to be 300 mg/kg. Moreover, the Activity was 2 in the data set on Rattus norvegicus [3]; 1 with Rattus norvegicus [18]; “No activity” in the data set with Rattus norvegicus [4]; 1 with Rattus norvegicus [19]; “No activity” with Rattus norvegicus [6].
`Cc1cccc(C)c1Oc1ccc(/C=N/NC(N)=O)cc1`: the Dose with Mus musculus [7] worked out at 30 mg/kg; with Mus musculus [1], 100 mg/kg; in the data set on Mus musculus [8], 30 mg/kg; in the data set with Mus musculus [9] it was 100 mg/kg; in the data set on Mus musculus [10] it was 300 mg/kg; with Mus musculus [11], 300 mg/kg. The Activity stood at 4 in the data set with Rattus norvegicus [12]; 1 with Rattus norvegicus [20]; 4 in the data set with Rattus norvegicus [14]; 4 in the data set on Rattus norvegicus [15]; 4 with Rattus norvegicus [16].
Turning to `Cc1cc(C)cc(Oc2ccc(/C=N/NC(N)=O)cc2)c1`, the Dose stood at 30 mg/kg in the data set with Mus musculus [7], 300 mg/kg in the data set with Mus musculus [1] and 300 mg/kg in the data set on Mus musculus [8]. In addition, the Activity result with Rattus norvegicus [2] is “No activity”; with Rattus norvegicus [21], “No activity”; in the data set with Rattus norvegicus [22], 4; with Rattus norvegicus [19] it was 3; in the data set on Rattus norvegicus [23] it was 2.
The term TD50 denotes the 50% point of the dose-response relation for the toxic effect studied. For `CC/C(=N/NC(N)=O)c1ccc(Oc2ccc(Cl)cc2)cc1`, the Dose in the data set on Mus musculus [7] was found to be 30 mg/kg; in the data set with Mus musculus [8], 300 mg/kg; in the data set with Mus musculus [10], 300 mg/kg; in the data set with Mus musculus [11], 100 mg/kg. For the same molecule, the TD50 at 2 h in data set [24] is less than 100 mg/kg. The Activity is 4 in the data set with Rattus norvegicus [12]; “No activity” in the data set on Rattus norvegicus [13]; 4 in the data set with Rattus norvegicus [14]; 1 in the data set on Rattus norvegicus [15]; 4 in the data set with Rattus norvegicus [16]. In the data set on Rattus norvegicus [17], this molecule registered an ED50 of 2.89 mg/kg. For the same molecule, in [25], the TD50 was more than 500 mg/kg.
As to `C/C(=N/NC(N)=O)c1ccc(Sc2ccc(F)cc2)cc1`, the Dose with Mus musculus [7] was 100 mg/kg; with Mus musculus [1], 30 mg/kg; in the data set with Mus musculus [9], 300 mg/kg; in the data set on Mus musculus [10], 300 mg/kg; with Mus musculus [11], 300 mg/kg. The Activity turned out to be 4 in the data set on Rattus norvegicus [12]; 3 in the data set on Rattus norvegicus [20]; 4 in the data set on Rattus norvegicus [14]; 4 in the data set on Rattus norvegicus [15]; 4 in the data set with Rattus norvegicus [16]. In the data set on Rattus norvegicus [17], the 50% effect level (ED50) was put at a dose of 9.11 mg/kg.
Regarding `NC(=O)N/N=C\c1ccc(OC(=O)c2ccccc2)cc1`, the Dose with Mus musculus [1] is 300 mg/kg. Besides, the Activity result in the data set with Rattus norvegicus [2], in the data set on Rattus norvegicus [4], with Rattus norvegicus [5] and in the data set with Rattus norvegicus [6] was “No activity” each time.
In the case of `C/C(=N/NC(N)=O)c1ccccc1Oc1ccc(F)cc1`, the Activity is on record as 2 in the data set with Rattus norvegicus [12]; 1 with Rattus norvegicus [20]; 3 with Rattus norvegicus [14]; 1 in the data set with Rattus norvegicus [15]; 3 in the data set on Rattus norvegicus [16]. This molecule also showed an ED50 with Rattus norvegicus [17] of 43.4 mg/kg.

The record behind these values is ChEMBL document CHEMBL1129428 (J Med Chem, 1996).
